# Like-named read-outs stand apart in the source and are kept apart here.
# How the values were obtained:
# [1] = system: primary human hepatocytes; assay: Drug recovery from 2D cultures or LAMPS chip effluent; format: in vitro ADME; details: primary human hepatocytes; effect most pronounced for these drugs
# How it was run: (§1)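 Hepatocytes were seeded from thaw at 2.75×10^6 cells/mL into fibronectin/collagen I-coated chips or 96-well plates, then overlaid with THP-1, EA.hy926 and LX-2 cells. Drugs in 0.1% DMSO vehicle were added on day 0. Chips were perfused at 15 μL/hour, and 2D media were exchanged daily for up to 10 days. Drugs in effluent or medium were quantified by LC-MS/MS and expressed as % of starting concentration. Values are mean±SEM, n=3–9.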
# [2] = as above; format: in vitro ADME; details: human, iCell hepatocytes
# How it was run: as §1
# [3] = system: primary human hepatocytes; assay: Drug effects on viability and function; format: cell-based; details: both laboratories
# [4] = Drug recovery from 2D cultures or LAMPS chip effluent; format: in vitro ADME, human; details: human; for recovery: primary human hepatocytes, 2D cultures or LAMPS chips
# How it was run: as §1
# [5] = system: primary human hepatocytes; assay: Drug effects on viability and function in 2D monolayer cultures; format: cell-based; details: day 10; 2D cultures with primary hepatocytes; Tolcapone 88 μM, Trovafloxacin 150 μM, LPS 1 μg/mL
# [6] = system: primary human hepatocytes; details: cited from earlier work
# [7] = Tolcapone 88 μM, 5 days, vs No Treatment
# [8] = 2D monolayer-cultured primary human hepatocytes
recovery [2] [%],recovery ([2]; LAMPS chips and 2D monolayer) [%],SMILES,recovery in LAMPS chips compared with 2D monolayer cultures [1],recovery [4] [%],cell viability [5],other results
10 to 40,~100,CN(CCOc1ccc(CC2SC(=O)NC2=O)cc1)c1ccccn1 (centres unmarked) [Rosiglitazone],,,,
10 to 40,~100,Cc1c(C)c2c(c(C)c1O)CCC(C)(COc1ccc(CC3SC(=O)NC3=O)cc1)O2 (centres unmarked) [Troglitazone],lower recovery than 2D monolayer cultures,,,"recovery at 28 µM [4, 8]: > 10%; recovery at 1 day, 28 µM [4, 8]: < 1%"

# The remaining lines, values behind:
SMILES,recovery [2] [%],recovery ([2]; LAMPS chips and 2D monolayer) [%],recovery in LAMPS chips compared with 2D monolayer cultures [1],recovery [4] [%],cell viability [5],other results
CCc1ccc(CCOc2ccc(CC3SC(=O)NC3=O)cc2)nc1 (centres unmarked) [Pioglitazone],10 to 40,~100,lower recovery than 2D monolayer cultures,,,
N[C@@H]1[C@H]2CN(c3nc4c(cc3F)c(=O)c(C(=O)O)cn4-c3ccc(F)cc3F)C[C@@H]12 [Trovafloxacin],,,,~100,pronounced effects,effect on LDH ([3]; Trovafloxacin 150 μM): significant effects; effect on albumin ([3]; Trovafloxacin 150 μM): significant effects
Cc1ccc(C(=O)c2cc(O)c(O)c([N+](=O)[O-])c2)cc1 [Tolcapone],10 to 40,~100,,,pronounced effects,"albumin production [3, 7]: statistically significant decrease; urea production [3, 7]: statistically significant decrease"
Cn1c(=O)c2c(ncn2C)n(C)c1=O [Caffeine],,,,~100,,"effect on LDH levels ([6]; Caffeine 600 μM, previous study in Laboratory 2, different donor hepatocytes, ref Vernetti et al. 2016): reduced; effect on albumin [6]: without significant effect; effect on urea [6]: without significant effect"

# From publication PMC7785655 (Toxicology, 2020)
